The values below come from ChEMBL document CHEMBL2385051, “Facile synthesis of new imidazo[1,2-a]pyridines carrying 1,2,3-triazoles via click chemistry and their antiepileptic studies” (Bioorg Med Chem Lett, 2013).

Calls of active or inactive are those of the source. The calls are words filed in the database; no cut-off is given here.

In data set [1] the test system is Mus musculus. In words: Neurotoxicity in NMRI mouse assessed as minimal motor impairment at 20 to 100 mg/kg, ip after 4 hrs by rotarod test. Format: toxicity, organism-based. On the set-up: dose 20-100 mg/kg, route intraperitoneal. The settings on record: in vivo. The essentials:
(§1)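 Rotarod motor-impairment test in mice given 20, 40 and 100 mg/kg doses, read 0.5 and 4 h after administration. The value recorded is the minimal dose producing toxicity in more than 50% of mice.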
In general terms: The rotarod test checks motor coordination on a turning rod.

The subject of data set [2] is Mus musculus. In words: Neurotoxicity in NMRI mouse assessed as minimal motor impairment at 20 to 100 mg/kg, ip after 0.5 hrs by rotarod test. Format: toxicity, organism-based. Also noted: dose 20-100 mg/kg, route intraperitoneal. The settings on record: in vivo. An outline of the steps:
as §1

For data set [3], the system named is Mus musculus. The experiment in a line: Anticonvulsant activity in NMRI mouse assessed as protection against maximal electroshock-induced seizures at 20 to 100 mg/kg, ip after 0.5 hrs. Format: functional, organism-based. The essentials:
(§2)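 Mice received 20, 40 and 100 mg/kg test doses. Seizures were induced by electrical shock (MES) or PTZ injection (scPTZ) at 0.5 and 4 h after dosing. The value recorded is the minimal dose protecting more than 50% of mice against seizure.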

Data set [4] has as its system Mus musculus. The experiment in a line: Anticonvulsant activity in ip dosed NMRI mouse assessed as dose required to cause protection against subcutaneous pentylene tetrazole-induced seizure after 4 hrs. Format: functional. The settings on record: read-out: MED. The essentials:
as §2

Data set [5] relates to Mus musculus. The experiment in a line: Anticonvulsant activity in ip dosed NMRI mouse assessed as dose required to cause protection against subcutaneous pentylene tetrazole-induced seizure after 0.5 hrs. It is filed as functional. The settings on record: read-out: MED. An outline of the steps:
as §2

The test system of data set [6] is Mus musculus. In words: Anticonvulsant activity in ip dosed NMRI mouse assessed as dose required to cause protection against maximal electroshock-induced seizures after 4 hrs. Format: functional. The settings on record: read-out: MED. The essentials:
as §2

Data set [7] has as its system Mus musculus. The experiment in a line: Anticonvulsant activity in NMRI mouse assessed as protection against maximal electroshock-induced seizures at 20 to 100 mg/kg, ip after 4 hrs. Format: functional, organism-based. An outline of the steps:
as §2

The subject of data set [8] is Mus musculus. The experiment in a line: Anticonvulsant activity in NMRI mouse assessed as protection against subcutaneous pentylene tetrazole-induced seizure at 20 to 100 mg/kg, ip after 0.5 hrs. It is filed as functional, organism-based. The essentials:
as §2

Data set [9] relates to Mus musculus. The experiment in a line: Anticonvulsant activity in NMRI mouse assessed as protection against subcutaneous pentylene tetrazole-induced seizure at 20 to 100 mg/kg, ip after 4 hrs. Format: functional, organism-based. The essentials: as §2

Turning to `COc1ccc(Cn2cc(CO/N=C/c3c(-c4ccc(C)cc4)nc4c(C)cccn34)nn2)cc1`, the Activity entry in the data set with Mus musculus [1] and in the data set with Mus musculus [2] was “Non-toxic” in each case. The outcome with Mus musculus [3] was inactive. Further, the minimal effective dose with Mus musculus [4] was 100 mg/kg; with Mus musculus [5], 40 mg/kg; in the data set with Mus musculus [6] it was 100 mg/kg.
For the molecule `C#CCO/N=C/c1c(-c2ccc(C)cc2)nc2ccc(Br)cn12`, the Activity entry in the data set with Mus musculus [1] and in the data set with Mus musculus [2] was “Non-toxic” each time. Moreover, the outcome in the data set with Mus musculus [3] was inactive. Moreover, the figures for the minimal effective dose in the data set on Mus musculus [4], in the data set with Mus musculus [5] and with Mus musculus [6] were 40 mg/kg, 20 mg/kg and 20 mg/kg, respectively.
For `COc1ccc(Cn2cc(CO/N=C/c3c(-c4ccc(C)cc4)nc4ccc(Br)cn34)nn2)cc1`, the Activity entry with Mus musculus [1] and with Mus musculus [2] was “Non-toxic” throughout. Moreover, the result in the data set on Mus musculus [7], with Mus musculus [3] and in the data set with Mus musculus [8] was inactive. The minimal effective dose in the data set on Mus musculus [4] is 40 mg/kg.
Regarding `C#CCO/N=C/c1c(-c2ccc(F)cc2)nc2c(C)cccn12`, the Activity entry with Mus musculus [1] and in the data set with Mus musculus [2] was “Non-toxic” in each case. In addition, the result with Mus musculus [7], in the data set with Mus musculus [3] and in the data set on Mus musculus [8] was inactive. In addition, the minimal effective dose with Mus musculus [4] was 100 mg/kg.
As for `N#Cc1ccc(Cn2cc(CO/N=C/c3c(-c4ccccc4)nc4ccc(Br)cn34)nn2)cc1`, the Activity result with Mus musculus [1] and in the data set with Mus musculus [2] was “Non-toxic” each time. Moreover, in the data set on Mus musculus [3], the result was inactive. The minimal effective dose in the data set on Mus musculus [4] was found to be 20 mg/kg; in the data set on Mus musculus [5], 20 mg/kg; in the data set on Mus musculus [6], 100 mg/kg.
Turning to `CN1C(=O)CN=C(c2ccccc2)c2cc(Cl)ccc21` [DIAZEPAM], the Activity entry in the data set on Mus musculus [1] and in the data set on Mus musculus [2] was “Non-toxic” throughout. Besides, the minimal effective dose with Mus musculus [4] and with Mus musculus [5] was 20 mg/kg each time.
With `C#CCO/N=C/c1c(-c2ccccc2)nc2ccc(Br)cn12`, the Activity entry in the data set on Mus musculus [1] and in the data set on Mus musculus [2] was “Non-toxic” throughout. The result with Mus musculus [9], with Mus musculus [7], in the data set on Mus musculus [3] and in the data set with Mus musculus [8] was inactive.
Regarding `Cc1ccc(Cn2cc(CO/N=C/c3c(-c4ccc(F)cc4)nc4c(C)cccn34)nn2)cc1`, the Activity result in the data set on Mus musculus [1] and in the data set with Mus musculus [2] was “Non-toxic” each time. In addition, the outcome in the data set on Mus musculus [7], in the data set on Mus musculus [3] and with Mus musculus [8] was inactive. In the data set on Mus musculus [4], the minimal effective dose came to 40 mg/kg.
Consider `Cc1cccn2c(/C=N/OCc3cn(Cc4ccc(C#N)cc4)nn3)c(-c3ccccc3)nc12`, for which the Activity result in the data set on Mus musculus [1] and in the data set with Mus musculus [2] was “Non-toxic” each time. Besides, the outcome in the data set on Mus musculus [7], with Mus musculus [3] and with Mus musculus [8] was inactive. For the same molecule, in the data set on Mus musculus [4], the minimal effective dose stood at 40 mg/kg.
On to `Cc1ccc(-c2nc3c(C)cccn3c2/C=N/O)cc1`, for which the Activity result with Mus musculus [1] and in the data set on Mus musculus [2] was “Non-toxic” throughout. Moreover, the result in the data set on Mus musculus [3] was inactive. Also, the minimal effective dose was found to be 40 mg/kg with Mus musculus [4], 20 mg/kg in the data set with Mus musculus [5] and 40 mg/kg in the data set on Mus musculus [6].
For `Cc1ccc(-c2nc3ccc(Br)cn3c2/C=N/OCc2cn(Cc3ccc(C#N)cc3)nn2)cc1`, the Activity result in the data set with Mus musculus [1] and in the data set with Mus musculus [2] was “Non-toxic” in each case. Also, the outcome in the data set with Mus musculus [7] and in the data set on Mus musculus [3] was inactive. For the same molecule, the minimal effective dose in the data set on Mus musculus [4] and with Mus musculus [5] was 40 mg/kg each time.
Regarding `COc1ccc(Cn2cc(CO/N=C/c3c(-c4ccc(F)cc4)nc4c(C)cccn34)nn2)cc1`, the Activity entry with Mus musculus [1] and in the data set with Mus musculus [2] was “Non-toxic” throughout. Besides, the outcome in the data set on Mus musculus [7] and with Mus musculus [3] was inactive. Moreover, the minimal effective dose in the data set on Mus musculus [4] and in the data set on Mus musculus [5] was 40 mg/kg in each case.
For the molecule `O/N=C/c1c(-c2ccc(F)cc2)nc2ccc(Br)cn12`, the Activity result in the data set on Mus musculus [1] and with Mus musculus [2] was “Non-toxic” throughout. Moreover, the result in the data set with Mus musculus [7] and in the data set with Mus musculus [3] was inactive. The minimal effective dose in the data set with Mus musculus [4] and with Mus musculus [5] was 40 mg/kg each time.
With `Cc1ccc(-c2nc3ccc(Br)cn3c2/C=N/O)cc1`, the Activity entry with Mus musculus [1] and in the data set with Mus musculus [2] was “Non-toxic” each time. Also, in the data set with Mus musculus [3], the outcome was inactive. In addition, the minimal effective dose with Mus musculus [4] amounted to 20 mg/kg; in the data set on Mus musculus [5] it was 20 mg/kg; with Mus musculus [6] it was 100 mg/kg.
For the molecule `Cc1ccc(Cn2cc(CO/N=C/c3c(-c4ccc(F)cc4)nc4ccc(Br)cn34)nn2)cc1`, the Activity entry with Mus musculus [1] and with Mus musculus [2] was “Non-toxic” in each case. Moreover, the outcome in the data set on Mus musculus [7], with Mus musculus [3] and with Mus musculus [8] was inactive. For the same molecule, the minimal effective dose in the data set on Mus musculus [4] turned out to be 100 mg/kg.
Take `COc1ccc(Cn2cc(CO/N=C/c3c(-c4ccccc4)nc4c(C)cccn34)nn2)cc1`: the Activity entry with Mus musculus [1] and in the data set on Mus musculus [2] was “Non-toxic” in each case. In the data set with Mus musculus [3], the result was inactive. The minimal effective dose with Mus musculus [4] stood at 100 mg/kg; in the data set on Mus musculus [5], 40 mg/kg; in the data set with Mus musculus [6] it was 40 mg/kg.
Turning to `COc1ccc(Cn2cc(CO/N=C/c3c(-c4ccccc4)nc4ccc(Br)cn34)nn2)cc1`, the Activity result with Mus musculus [1] and with Mus musculus [2] was “Non-toxic” each time. Further, the outcome in the data set on Mus musculus [7], in the data set with Mus musculus [3] and with Mus musculus [8] was inactive. The minimal effective dose in the data set with Mus musculus [4] was 40 mg/kg.
Turning to `Cc1cccn2c(/C=N/O)c(-c3ccc(F)cc3)nc12`, the Activity entry with Mus musculus [1] and with Mus musculus [2] was “Non-toxic” each time. Besides, the result in the data set on Mus musculus [7], in the data set with Mus musculus [3] and in the data set on Mus musculus [8] was inactive. Besides, in the data set on Mus musculus [4], the minimal effective dose was found to be 40 mg/kg.
Regarding `C#CCO/N=C/c1c(-c2ccccc2)nc2c(C)cccn12`, the Activity result in the data set with Mus musculus [1] and in the data set on Mus musculus [2] was “Non-toxic” throughout. Also, the outcome in the data set with Mus musculus [7], with Mus musculus [3] and in the data set on Mus musculus [8] was inactive. Besides, in the data set on Mus musculus [4], the minimal effective dose amounted to 100 mg/kg.
As for `Cc1ccc(Cn2cc(CO/N=C/c3c(-c4ccc(C)cc4)nc4ccc(Br)cn34)nn2)cc1`, the Activity entry in the data set on Mus musculus [1] and with Mus musculus [2] was “Non-toxic” throughout. For the same molecule, the outcome in the data set on Mus musculus [7] and in the data set with Mus musculus [3] was inactive. The minimal effective dose with Mus musculus [4] amounted to 100 mg/kg; in the data set on Mus musculus [5] it was 40 mg/kg.
With `O=[N+]([O-])c1ccc(Cn2cc(CO/N=C/c3c(-c4ccccc4)nc4ccc(Br)cn34)nn2)cc1`, the Activity entry with Mus musculus [1] and with Mus musculus [2] was “Non-toxic” in each case. For the same molecule, the result with Mus musculus [3] was inactive. The minimal effective dose with Mus musculus [4] came out at 40 mg/kg; in the data set with Mus musculus [5], 20 mg/kg; in the data set with Mus musculus [6], 40 mg/kg.
